Data on two compounds can be found in ChEMBL document CHEMBL4715754, “Slowing down fat digestion and absorption by an oxadiazolone inhibitor targeting selectively gastric lipolysis” (2016).

The inhibition is the share of the control response that was lost under treatment.

For experiment [1], the target named is T1, Pancreatic triacylglycerol lipase (Sus scrofa) (UniProt P00591).
T1 sequence (whole entry): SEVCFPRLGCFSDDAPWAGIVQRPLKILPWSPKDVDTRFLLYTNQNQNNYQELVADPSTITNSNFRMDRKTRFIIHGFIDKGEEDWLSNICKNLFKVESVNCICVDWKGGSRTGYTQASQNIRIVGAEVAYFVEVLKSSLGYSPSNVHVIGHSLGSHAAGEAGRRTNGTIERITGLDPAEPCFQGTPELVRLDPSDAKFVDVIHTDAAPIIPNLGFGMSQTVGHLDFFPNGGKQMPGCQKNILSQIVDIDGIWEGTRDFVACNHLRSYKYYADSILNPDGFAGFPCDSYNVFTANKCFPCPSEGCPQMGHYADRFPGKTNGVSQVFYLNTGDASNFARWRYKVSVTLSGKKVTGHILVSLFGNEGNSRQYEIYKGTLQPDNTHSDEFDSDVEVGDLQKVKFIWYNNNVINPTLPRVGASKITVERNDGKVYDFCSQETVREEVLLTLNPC
The experiment can be described thus: Inhibition of porcine pancreatic lipase at 4.1 mg/ml under duodenal phase at pH 6.5 using solid test meal measured after 30 to 90 mins relative to control. Conditions: time 30-90 min.

Experiment [2] concerns the target T1, Pancreatic triacylglycerol lipase (Sus scrofa). The experiment can be described thus: Inhibition of porcine pancreatic lipase assessed as lipolysis level at 4.1 mg/ml under duodenal phase at pH 6.5 using solid test meal measured at 45 mins (reference value: 24.7 +/- 0.87 %). The arrangement: scale not given: the % may be the effect or the level left.
In experiment [3] the target is T2, Gastric triacylglycerol lipase (Canis lupus familiaris) (UniProt P80035).
T2 sequence (whole entry): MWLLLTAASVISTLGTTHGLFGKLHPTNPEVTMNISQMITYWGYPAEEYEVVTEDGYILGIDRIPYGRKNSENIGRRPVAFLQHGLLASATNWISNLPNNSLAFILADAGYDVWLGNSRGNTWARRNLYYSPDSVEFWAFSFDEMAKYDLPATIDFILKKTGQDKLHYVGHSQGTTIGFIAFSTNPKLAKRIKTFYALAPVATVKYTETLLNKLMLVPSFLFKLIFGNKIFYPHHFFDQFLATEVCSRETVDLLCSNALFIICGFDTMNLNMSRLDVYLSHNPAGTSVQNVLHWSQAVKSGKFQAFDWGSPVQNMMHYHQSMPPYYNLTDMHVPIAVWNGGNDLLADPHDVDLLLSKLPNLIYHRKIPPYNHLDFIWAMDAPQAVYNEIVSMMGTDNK
The experiment in a line: Inhibition of recombinant dog gastric lipase assessed as lipolysis level at 4.1 mg/ml under gastric phase at pH 5.5 using solid test meal measured up to 30 mins (reference value: 13 +/- 1.2 %). Conditions: time min <=30. The arrangement: scale not given: the % may be the effect or the level left. An outline of the steps: (§1)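 Gastric phase: 15 mL liquid or solid test meal (506 mg TAG) premixed with 734 µL of 4.1 mg/mL DMSO stock (2.94 mg, 7.262 µmol), then DGL to 17 µg/mL final, pH 5.5, 37 °C, stirred. Samples at 1, 15, 29 min; residual DGL activity by pH-stat; lipolysis level from TLC-FID of lipid extracts. DMSO-only controls; n = 3.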

Experiment [4] is filed under the species Homo sapiens. The experiment in a line: Inhibition of human pancreatic carboxylesterase preincubated for 30 mins at 25 degreeC. The gist of the method:
(§2)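 hCEH (1 mg/mL in 10 mM MES pH 6.5, 150 mM NaCl) pre-incubated 30 min at 25 °C with inhibitor from DMSO stock at various molar excesses, no substrate. Residual activity by pH-stat on tributyrin emulsion at 37 °C in 1 mM Tris-HCl pH 8.0, 100 mM NaCl, 5 mM CaCl2, 1 mM NaTDC. Relative to DMSO-only control; at least triplicate.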

The target of experiment [5] is T2, Gastric triacylglycerol lipase (Canis lupus familiaris). The experiment in a line: Inhibition of recombinant dog gastric lipase at 4.1 mg/ml under gastric phase at pH 5.5 using solid test meal measured up to 30 mins relative to control. To be noted: time min <=30. The gist of the method: as §1
Experiment [6] is filed under the species Homo sapiens. The experiment in a line: Inhibition of human pancreatic carboxylesterase at 20:1 molar excess compound concentration preincubated for 30 mins at 25 degreeC relative to control. An outline of the steps: as §2
The target of experiment [7] is T2, Gastric triacylglycerol lipase (Canis lupus familiaris). The experiment in a line: Inhibition of recombinant dog gastric lipase preincubated for 30 mins at 25 degreeC.
The target of experiment [8] is T3, Pancreatic lipase-related protein 2 (Cavia porcellus) (UniProt P81139).
T3 sequence (whole entry): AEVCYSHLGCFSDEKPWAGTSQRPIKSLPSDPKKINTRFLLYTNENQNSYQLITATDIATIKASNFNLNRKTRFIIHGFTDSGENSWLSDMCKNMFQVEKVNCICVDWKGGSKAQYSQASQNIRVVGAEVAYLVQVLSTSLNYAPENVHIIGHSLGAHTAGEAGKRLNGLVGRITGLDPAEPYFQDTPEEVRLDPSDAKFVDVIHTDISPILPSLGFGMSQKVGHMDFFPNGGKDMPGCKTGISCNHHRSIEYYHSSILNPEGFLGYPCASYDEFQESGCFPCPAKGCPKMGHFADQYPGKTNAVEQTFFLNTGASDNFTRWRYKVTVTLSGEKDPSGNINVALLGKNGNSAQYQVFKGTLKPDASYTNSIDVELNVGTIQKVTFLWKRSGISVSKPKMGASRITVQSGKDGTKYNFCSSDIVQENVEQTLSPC
The experiment can be described thus: Inhibition of recombinant guinea pig PL-RP2 expressed in Aspergillus oryzae preincubated for 30 mins at 25 degreeC.

Experiment [9] concerns the target T2, Gastric triacylglycerol lipase (Canis lupus familiaris). The experiment in a line: Inhibition of recombinant dog gastric lipase assessed as lipolysis level at 4.1 mg/ml under gastric phase at pH 5.5 using liquid test meal measured up to 30 mins (reference value: 22.3 +/- 1.4 %). To be noted: time min <=30. Set-up: scale not given: the % may be the effect or the level left. The gist of the method: as §1

Experiment [10] has the same target. The experiment can be described thus: Inhibition of recombinant dog gastric lipase at 20:1 molar excess compound concentration preincubated for 30 mins at 25 degreeC relative to control.
Experiment [11] deals with T1, Pancreatic triacylglycerol lipase (Sus scrofa). The experiment in a line: Inhibition of porcine pancreatic lipase assessed as residual activity at 4.1 mg/ml under duodenal phase at pH 6.5 using solid test meal measured after 30 to 90 mins relative to control. To be noted: time 30-90 min.
Experiment [12] shares this target. Conditions: dose 4.9 mg/ml, time 30-90 min.
Experiment [13] addresses T2, Gastric triacylglycerol lipase (Canis lupus familiaris). The experiment in a line: Inhibition of recombinant dog gastric lipase assessed as lipolysis level at 4.9 mg/ml under gastric phase at pH 5.5 using solid test meal measured up to 30 mins (reference value: 13 +/- 1.2 %). Set-up: scale not given: the % may be the effect or the level left. Conditions: time min <=30. The gist of the method:
(§3)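 In vitro two-phase digestion at 37 °C, 1,000 rpm: 15 mL liquid or solid test meal (506 mg TAG) was premixed with 7.262 µmol inhibitor in DMSO (DMSO-only control). Gastric phase: DGL 17 µg/mL final, pH 5.5. Duodenal phase from 30 min: pancreatic extract plus bovine bile added (PPL 250 µg/mL, bile salts 4.0 mM), pH 6.25. Lipids in samples were quantified by TLC-FID; LL% is (MAG+FFA) relative to 3×initial TAG; n = 3.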

In experiment [14] the target is T1, Pancreatic triacylglycerol lipase (Sus scrofa). To be noted: dose 4.9 mg/ml, time 30-90 min. The source holds these as a separate data set.
Experiment [15] concerns the target T2, Gastric triacylglycerol lipase (Canis lupus familiaris). The experiment in a line: Inhibition of recombinant dog gastric lipase assessed as lipolysis level at 4.9 mg/ml under gastric phase at pH 5.5 using liquid test meal measured up to 30 mins (reference value: 22.3 +/- 1.4 %). Conditions: time min <=30. The arrangement: scale not given: the % may be the effect or the level left. The gist of the method: as §3

Experiment [16] has as its target T1, Pancreatic triacylglycerol lipase (Sus scrofa). To be noted: dose 4.9 mg/ml, time 30-90 min. The source holds these as a separate data set.

Molecules are shown by their SMILES.

Consider `O=c1oc(OCCOCc2ccccc2)nn1-c1cccc(Oc2ccccc2)c1`, for which the inhibition in experiment [1] came to 5.1%; in [5] it was 97.2%; in the experiment filed under Homo sapiens [6], 71.5%; in [10] it was 91.5%. Besides, the Activity came out at 20.6% in experiment [2], 3.1% in experiment [3], 4.5% in experiment [9] and 94.9% in experiment [11]. Further, the XI50 in the experiment listed under Homo sapiens [4] stood at 1.42 molar excess; in [7], 0.5 molar excess; in experiment [8] it was 0.64 molar excess.

As for `CCCCCCCCCCC[C@@H](C[C@@H]1OC(=O)[C@H]1CCCCCC)OC(=O)[C@@H](CC(C)C)NC=O`, the inhibition in experiment [12] worked out at 100%; in experiment [14] it was 100%; in experiment [16] it was 85.2%. Moreover, the figures for the Activity in experiment [13] and in experiment [15] were 2.1% and 0%, respectively.
